Screening data from PubChem.
Most compounds without a hit are left out; they make up all but 4.1% or so of the library.
DNA FID counter-1: counter-screen for HCV NS3 helicase inhibitors: DNA intercalator displacement. 290,000 compounds, 0.17% hits. inhibition, % at 7.9 µM. DNA fluorescent intercalator displacement, fluorescence;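 also: 0% = vehicle and 100% = reference compound; higher means more ethidium bromide displaced from hairpin DNA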
MEKK2 WT-MEK5: raises or lowers MEK5 binding to wildtype human MEKK2 PB1 domain; Q9Y2U5; bead flow cytometry, Alexa488-MEK5 binding to MEKK2 WT; actives lie on both sides; binding response (% of control), % at 10 µM; 290,000 compounds, 1.1% hits; in the data active = binding response below about 67% or above about 130%; inconclusive = no clear call, values can overlap the other calls; inactive = in between
NS3 helicase inh: inhibitors of Hepatitis C virus NS3 helicase | inhibition, % at 10.9 µM | NS3 helicase DNA unwinding, Cy5 molecular beacon fluorescence | 290,000 compounds, 0.56% hits;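 active = inhibition above the mean of all tested compounds plus 3 SD, set per campaign, cut at about 35% in these data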;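 also: 0% = DMSO wells and 100% = thioflavine S control wells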
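System: HCV NS3 helicase fragment; control set: DMSO and thioflavine S; technique: Cy5 fluorescence at 0 and 60 min, beacon hairpin quenching; reagent: beacon DNA duplex substrate plus ATP; replicates: singlicate; schedule: 1 h reaction at 25 °C, ATP-initiated; medium: MOPS buffer pH 6.5 with MgCl2, DTT, Tween20, BSA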
T cruzi repl: blocks replication of Trypanosoma cruzi. T. cruzi beta-gal in NIH3T3, luminescence, 90 h. inhibition, % (test concentration not listed). 300,000 compounds, 1.4% hits. AID 1885;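 active = mean inhibition across valid replicates above about 55%, limit read from the data; inconclusive = mean below that limit but half or more replicates reach it; inactive = mean below it, under half of replicates reach it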;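 also: signal also drops with host cell toxicity which is not excluded here; 0% = plate median of DMSO wells and 100% = zero luminescence signal; higher percent means less beta-gal luminescence so fewer parasites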
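Incubation – ≥90 h infection period, 3 h prior cell attachment · System – NIH/3T3 fibroblasts plus reporter T. cruzi · Doses – compound pinned at 50 nL/well, DMSO · Read-out basis – percent inhibition of parasite-derived β-gal signal · Signal – luminescent β-galactosidase signal after 60 min lysis · Also added – 5000 T. cruzi trypomastigotes/well · Medium – Low-serum DMEM with 2% FBS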
MEKK3 PB1 HTS: modulators (inhibitors or enhancers) of MEK5 binding to human MEKK3 PB1 domain | bead-based flow cytometry, Alexa488-MEK5 binding to MEKK3; actives lie on both sides; 0 = blocked by unlabeled MEK5, 100 = vehicle | binding response (% of control), % at 10 µM | AID 1529 | 290,000 compounds, 1.4% hits;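 active = binding response more than 3 SD above or below the average of its plate-row segment, actives on both sides; inconclusive = wells at one plate position flagged as instrument error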;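 also: Alexa488 bead fluorescence after subtracting the streptavidin-only scavenger bead signal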
Target sequence (Q99759 whole entry, looked up, the tested form may be a part): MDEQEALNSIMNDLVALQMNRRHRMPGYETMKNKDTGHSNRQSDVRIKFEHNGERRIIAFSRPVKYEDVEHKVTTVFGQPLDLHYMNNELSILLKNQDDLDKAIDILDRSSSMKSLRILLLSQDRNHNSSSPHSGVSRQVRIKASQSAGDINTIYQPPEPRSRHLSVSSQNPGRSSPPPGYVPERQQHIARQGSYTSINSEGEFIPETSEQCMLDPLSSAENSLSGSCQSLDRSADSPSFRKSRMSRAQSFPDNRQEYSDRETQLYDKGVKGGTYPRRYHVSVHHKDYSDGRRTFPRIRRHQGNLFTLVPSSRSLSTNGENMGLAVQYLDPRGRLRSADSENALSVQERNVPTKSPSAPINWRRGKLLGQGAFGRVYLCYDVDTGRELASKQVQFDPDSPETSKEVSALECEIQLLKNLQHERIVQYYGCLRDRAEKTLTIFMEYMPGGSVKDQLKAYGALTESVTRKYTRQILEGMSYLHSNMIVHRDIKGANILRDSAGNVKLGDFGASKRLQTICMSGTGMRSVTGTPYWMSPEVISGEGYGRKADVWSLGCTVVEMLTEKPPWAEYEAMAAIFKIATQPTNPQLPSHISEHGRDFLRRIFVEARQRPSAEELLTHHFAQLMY
MEKK2 mut-MEK5: signal of MEK5 binding to mutant human MEKK2 PB1 domain. percent response, % at 10 µM. bead flow cytometry, Alexa488-MEK5 binding to MEKK2 mutant. 290,000 compounds, 0.35% hits; in the data active = percent response above about 24%, passing the limit was not always enough
NS3 hel confirm: HCV NS3 helicase inhibition, confirmation assay | NS3 helicase DNA unwinding, Cy5 molecular beacon fluorescence | inhibition, % at 10.9 µM | 1,600 compounds, 31% hits | shares compounds with NS3 helicase inh;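 active = inhibition above the mean of all tested compounds plus 3 SD, cutoff set per campaign, cut at about 36% in these data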
DNA FID counter-2: intercalator displacement, NS3 helicase counter-screen. DNA fluorescent intercalator displacement, fluorescence. shares compounds with NS3 helicase inh. inhibition, % at 7.9 µM. 1,600 compounds, 4% hits;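 also: 0% = vehicle and 100% = reference compound; higher means more displacement of ethidium bromide from the DNA hairpin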
Numbers without * were called inactive; u = inconclusive; x = no result shown. Rule as the data show it, unless noted: active = inhibition above about 37%; inactive = the rest.

SMILES	DNA FID counter-1	MEKK2 WT-MEK5	NS3 helicase inh	T cruzi repl	MEKK3 PB1 HTS	MEKK2 mut-MEK5	NS3 hel confirm	DNA FID counter-2
Cc1ccc([N+](=O)[O-])cc1NC(=O)CSc1n[nH]c(-c2cccnc2)n1	2	103	1	-2	102	1	x	x
Cc1cc(C(=O)Cn2ncc(Cl)c(Cl)c2=O)c(C)n1CC(F)(F)F	-32	96	57*	-29	91	9	-12	-13
Cc1ccccc1CN1C(=O)CS/C1=N/N=C/c1ccco1	-32	94	45*	-5	97	-15	-17	-18
Cc1c(C)n(CCCN(C)C)c2ncnc(Nc3ccccc3)c12	12	107	-9	u	106	2	x	x
CCCOc1cccc(C2/C(=C(\O)c3ccc4c(c3)OCCO4)C(=O)C(=O)N2CCCn2ccnc2)c1 (stereo not drawn)	-25	104	41*	-1	104	7	-20	-33
COC(=O)Cn1cc(C(=O)C2CC2)c2ccccc21	-1	109	1	x	106	6	x	x
CCc1ccccc1OCC(=O)NC1CCCC1	-17	99	49*	-1	102	-1	-1	-7
O=C(CN1C(=O)/C(=C/c2ccc(F)cc2)SC1=S)NC1CCS(=O)(=O)C1 (stereo not drawn)	-16	98	10	-5	103	-1	x	x
CCOc1ccc(C(=S)N2CCCC2)c(OCC)c1	-20	97	6	10	101	3	x	x
COc1cc(/C=N/Nc2ccc(Cl)c(C(=O)O)c2)ccc1OC(=O)c1ccco1	-23	99	38*	1	103	-3	65*	-12
COCCn1c(SC(C)C(=O)Nc2ccc(N3CCOCC3)cc2)nnc1-c1ccncc1 (stereo not drawn)	x	x	x	-8	x	x	x	x
CC1=NN(c2ccc(C(=O)O)cc2)C(=O)/C1=C/c1ccc(-c2ccccc2F)o1	-8	102	39*	0	104	3	-7	3
OCC1(Cc2cccc(Cl)c2)CCCN(Cc2sc(N3CCCC3)nc2Cl)C1 (stereo not drawn)	8	101	-28	45	108	-22	x	x
CCCCOc1ccc(C(=O)OCC(=O)NC2CCCC2)cc1	-30	104	-11	17	106	6	x	x
CC(C)c1ccc(SCc2noc(C(=O)NCC3CCCO3)c2C(=O)O)cc1 (stereo not drawn)	-35	106	41*	-17	103	6	36	-19
O=C(O)Cc1ccc(N=Nc2c(O)c(C(=O)O)cc3ccccc23)cc1	-12	91	42*	-7	99	4	64*	-7
O=[N+]([O-])c1c(C(Cl)Cl)nn(-c2ccccc2)c1N1CCOCC1	-5	78	58*	2	88	-17	-13	-12
Nc1c(CO)nnn1-c1ccccc1	-2	98	5	-2	95	-2	x	x
CC(C)c1ccc(OCC(=O)NC(Cc2c[nH]c3ccccc23)C(=O)O)cc1 (stereo not drawn)	-40	93	48*	-13	102	-4	62*	-40
O=C(O)CN(c1ccccc1)S(=O)(=O)c1cc(C(F)(F)F)cc(C(F)(F)F)c1	-25	99	27	4	110	-9	x	x
CC(C)(C)C(=O)C[n+]1ccc(C(N)=O)cc1	-1	101	47*	-14	104	-1	-1	2
CCN(CC)CC(O)c1cccn1-c1ccc(CNC(=O)NC(C)C)cc1 (stereo not drawn)	3	106	39*	-5	106	17	-16	0
Cc1cc(OCCN2CCOCC2)ccc1C(C)C	-2	112	10	16	107	12	x	x
COC(=O)c1ccc(C2C(C(=O)c3cc4ccccc4o3)=C(O)C(=O)N2c2cc(C)on2)cc1 (stereo not drawn)	-23	97	51*	-35	98	-2	93*	-29
O=C1CC(c2ccc(Cl)cc2)CC(=O)C1CS(=O)(=O)c1ccccc1 (stereo not drawn)	-14	93	36*	3	93	-2	70*	-14
SMILES	DNA FID counter-1	MEKK2 WT-MEK5	NS3 helicase inh	T cruzi repl	MEKK3 PB1 HTS	MEKK2 mut-MEK5	NS3 hel confirm	DNA FID counter-2
Cc1cccc(OCC(=O)Nc2cc(S(=O)(=O)N3CCCCC3)ccc2N2CCN(C)CC2)c1	11	104	-38	50	103	1	x	x
O=C(Nc1cccc2ccccc12)c1ccc([N+](=O)[O-])o1	2	108	5	3	107	7	x	x
O=C(O)C1Nc2c(O)cc(Cl)c([N+](=O)[O-])c2C2C=CCC12 (stereo not drawn)	4	87	70*	-4	94	-3	79*	22
CC1CCCC2(C1)NC(=S)c1c(sc3c1CCCC3)N2 (stereo not drawn)	-8	97	36*	-18	103	3	1	10
Cc1nc2cc(C)c(C)cc2s1	-2	106	3	6	103	9	x	x
CCN(C(=O)COC(=O)c1cc(S(=O)(=O)N(C)C)ccc1Cl)C1CCS(=O)(=O)C1 (stereo not drawn)	x	x	x	-10	x	x	x	x
Cc1cccc(N2CCN(C(=O)CCC(=O)N3CCOc4ccc(Cl)cc43)CC2C)c1 (stereo not drawn)	-47	95	-20	5	99	-8	x	x
Cc1csc(NC(=O)c2c(O)c3c(n(CC(C)C)c2=O)CCCC3)n1	0	97	-2	15	99	-2	x	x
CCOC(=O)CC(=O)CSc1nc2ccc(OC)cc2cc1C	-18	100	13	20	99	-1	x	x
CCc1ccc(-n2c(SCC(=O)N3Cc4ccccc4CC3C(=O)O)nnc2-c2ccncc2)cc1 (stereo not drawn)	-48	97	42*	-6	99	-3	-26	-24
Cc1ccc(/C(O)=C2/C(=O)C(=O)N(c3ccccn3)C2c2ccc([N+](=O)[O-])cc2)cc1 (stereo not drawn)	-41	107	36*	-2	109	14	28	-21
CCC(=O)Nc1ccc2nc3c(=O)[nH]c(=S)[nH]c3nc2c1	0	100	39*	3	101	4	-21	5
O=C(NCc1ccccc1F)C1CCCN(S(=O)(=O)N2CCOCC2)C1 (stereo not drawn)	-9	100	-6	-17	105	1	x	x
